What all share (type): functional, organism-based
The test system of assay [1] is Influenza A virus. The experiment in a line: Antimicrobial activity against H274Y mutant oseltamivir-resistant influenza A virus (A/Yokohama/67/2006 (H1N1)) clone 11 infected in BALB/c mouse assessed as reduction in viral titer in lung at 1.0 mg/kg, po administered 13 hrs post infection, qd measured after 85 hrs post infection. Further details: dose 1 mg/kg.
Assay [2] relates to Influenza A virus. In words: Antimicrobial activity against H274Y mutant oseltamivir-resistant influenza A virus (A/Yokohama/67/2006 (H1N1)) clone 11 infected in BALB/c mouse assessed as reduction in viral titer in lung at 10 mg/kg, po administered 13 hrs post infection, qd measured after 37 hrs post infection. Further details: dose 10 mg/kg.
Assay [3] concerns Influenza A virus. In words: Antimicrobial activity against H274Y mutant oseltamivir-resistant influenza A virus (A/Yokohama/67/2006 (H1N1)) clone 11 infected in BALB/c mouse assessed as reduction in viral titer in lung at 1.0 mg/kg, po administered 13 hrs post infection, qd measured after 61 hrs post infection. Further details: dose 1 mg/kg.
The subject of assay [4] is Influenza A virus. In words: Antimicrobial activity against H274Y mutant oseltamivir-resistant influenza A virus (A/Yokohama/67/2006 (H1N1)) clone 11 infected in BALB/c mouse assessed as reduction in viral titer in lung at 10 mg/kg, po administered 13 hrs post infection, qd measured after 85 hrs post infection. Further details: dose 10 mg/kg.
For assay [5], the system named is Influenza A virus. The experiment in a line: Antimicrobial activity against H274Y mutant oseltamivir-resistant influenza A virus (A/Yokohama/67/2006 (H1N1)) clone 11 infected in BALB/c mouse assessed as reduction in viral titer in lung at 10 mg/kg, po administered 13 hrs post infection, qd measured after 61 hrs post infection. Further details: dose 10 mg/kg.
The test system of assay [6] is Influenza A virus. In words: Antimicrobial activity against H274Y mutant oseltamivir-resistant influenza A virus (A/Yokohama/67/2006 (H1N1)) clone 11 infected in BALB/c mouse assessed as reduction in viral titer in lung at 1.0 mg/kg, po administered 13 hrs post infection, qd measured after 37 hrs post infection. Further details: dose 1 mg/kg.
In assay [7] the test system is Influenza A virus. The experiment in a line: Antimicrobial activity against H274Y mutant oseltamivir-resistant influenza A virus (A/Yokohama/67/2006 (H1N1)) clone 11 infected in BALB/c mouse assessed as reduction in viral titer in lung at 0.080 mg/kg, itn administered 13 hrs post infection measured after 61 hrs post infection. Further details: dose 0.08 mg/kg. In a few lines: (§1)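 Female BALB/c mice (5–6 weeks) infected intranasally with clone 11, then given a single intranasal dose in saline at 13 hpi. Lungs from 3 mice per time point were homogenized in PBS with 0.4% BSA and centrifuged at 2,200 × g. Supernatants were titrated by MDCK plaque assay (agar overlay with 1 μg/ml trypsin, 2 days, crystal violet). Reported as log10 PFU/lungs, mean ± SD; detection limit 2.4.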

In assay [8] the test system is Influenza A virus. The experiment in a line: Antimicrobial activity against H274Y mutant oseltamivir-resistant influenza A virus (A/Yokohama/67/2006 (H1N1)) clone 11 infected in BALB/c mouse assessed as reduction in viral titer in lung at 0.080 mg/kg, itn administered 13 hrs post infection measured after 37 hrs post infection. Further details: dose 0.08 mg/kg. Summed up: as §1

Assay [9] concerns Influenza A virus. In words: Antimicrobial activity against H274Y mutant oseltamivir-resistant influenza A virus (A/Yokohama/67/2006 (H1N1)) clone 11 infected in BALB/c mouse assessed as reduction in viral titer in lung at 0.080 mg/kg, itn administered 13 hrs post infection measured after 85 hrs post infection. Further details: dose 0.08 mg/kg. In a few lines:
as §1

Active and inactive are the calls of the source. The rule behind the calls is not given here.

Take `CCOC(=O)C1=C[C@@H](OC(CC)CC)[C@H](NC(C)=O)[C@@H](N)C1.O=P(O)(O)O` [OSELTAMIVIR PHOSPHATE]: the outcome in the assay on Influenza A virus [1], with Influenza A virus [2], in the assay with Influenza A virus [3], with Influenza A virus [4], with Influenza A virus [5] and in the assay on Influenza A virus [6] was inactive.
With `CCCCCCCC(=O)OC[C@@H](O)[C@@H](OC)[C@@H]1OC(C(=O)O)=C[C@H](NC(=N)N)[C@H]1NC(C)=O` [LANINAMIVIR OCTANOATE], the outcome in the assay with Influenza A virus [7], in the assay on Influenza A virus [8] and in the assay with Influenza A virus [9] was Active.

Values taken from ChEMBL document CHEMBL1255395, “Laninamivir prodrug CS-8958, a long-acting neuraminidase inhibitor, shows superior anti-influenza virus activity after a single administration” (Antimicrob Agents Chemother, 2010).
